From ChEMBL document CHEMBL1938298, “Synthesis and characterization of [¹²⁵I]2-iodo N-[(S)-{(S)-1-methylpiperidin-2-yl}(phenyl)methyl]3-trifluoromethyl-benzamide as novel imaging probe for glycine transporter 1” (Bioorg Med Chem, 2011)
pIC50: −log10 of the molar value.

How the values were obtained:
[1] = target: T1, Sodium- and chloride-dependent glycine transporter 1 (Homo sapiens, UniProt P48067); experiment: Inhibition of GlyT1 in human JAR cells assessed as inhibition of [3H]glycine uptake preincubated for 1 mins measured after 2 hrs by liquid scintillation counting; format: cell-based
T1 sequence (P48067 whole entry): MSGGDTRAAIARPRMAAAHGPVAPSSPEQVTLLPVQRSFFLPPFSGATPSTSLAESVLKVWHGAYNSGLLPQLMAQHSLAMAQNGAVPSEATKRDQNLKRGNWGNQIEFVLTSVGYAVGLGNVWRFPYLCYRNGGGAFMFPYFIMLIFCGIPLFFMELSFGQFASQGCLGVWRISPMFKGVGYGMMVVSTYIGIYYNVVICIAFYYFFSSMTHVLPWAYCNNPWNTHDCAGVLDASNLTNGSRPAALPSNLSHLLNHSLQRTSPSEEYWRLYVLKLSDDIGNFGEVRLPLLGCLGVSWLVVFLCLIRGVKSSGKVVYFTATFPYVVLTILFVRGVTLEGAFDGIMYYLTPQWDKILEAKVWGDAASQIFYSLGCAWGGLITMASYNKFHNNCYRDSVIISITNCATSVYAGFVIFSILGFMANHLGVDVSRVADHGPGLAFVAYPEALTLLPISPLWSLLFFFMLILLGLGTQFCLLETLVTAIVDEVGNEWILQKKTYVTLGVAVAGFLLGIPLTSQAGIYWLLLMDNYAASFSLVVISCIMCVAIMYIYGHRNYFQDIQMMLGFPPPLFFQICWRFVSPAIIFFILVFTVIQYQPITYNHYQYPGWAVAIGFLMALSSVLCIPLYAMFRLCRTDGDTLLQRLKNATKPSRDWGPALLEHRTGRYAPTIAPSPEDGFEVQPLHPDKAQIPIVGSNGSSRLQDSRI
Method in brief: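 [3H]glycine (final 10 µM) was added for 2 h at room temperature; nonspecific uptake was defined with 10 mM glycine. Cells were lysed in NaOH and counted by liquid scintillation. IC50 values are from at least three measurements, mean ± SEM.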

[2] = target: T1, Sodium- and chloride-dependent glycine transporter 1; experiment: Inhibition of human GlyT1 expressed in CHO cells assessed as inhibition of [3H]glycine uptake preincubated for 1 mins measured after 2 hrs by liquid scintillation counting; format: cell-based

Row | pIC50 [1] | pIC50 [2] | SMILES
1 | 7.37 |  | O=C(N[C@@H](c1ccccc1)[C@@H]1CCCCN1)c1cccc(C(F)(F)F)c1I
2 | 7.10 | 6.50 | O=C(N[C@@H](c1ccccc1)[C@@H]1CCCCN1)c1cccc(C(F)(F)F)c1Cl
